# What was measured:
# [1] = test system: Acinetobacter baumannii; assay: Synergistic antibacterial activity against Acinetobacter baumannii PR323 producing OXA-24/40 assessed as cefepime MIC at 8 ug/ml by broth microdilution method; type: functional; details: dose 8 µg/ml
# [2] = test system: Klebsiella pneumoniae; assay: Synergistic antibacterial activity against Klebsiella pneumoniae CAV 1636 producing OXA-181 assessed as cefepime MIC at 8 ug/ml by broth microdilution method; type: functional; details: dose 8 µg/ml
# [3] = test system: Klebsiella pneumoniae; assay: Synergistic antibacterial activity against Klebsiella pneumoniae 660/1568 producing KPC-3 assessed as cefepime MIC at 8 ug/ml by broth microdilution method; type: functional; details: dose 8 µg/ml
# Method in brief: (§1)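 Broth microdilution per CLSI guidelines, using custom frozen panels. […] Each partner drug was also tested alone. MICs were run in triplicate and the modal value is reported.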
# [4] = test system: Acinetobacter baumannii; assay: Synergistic antibacterial activity against Acinetobacter baumannii PR440 producing OXA-23/24/40 assessed as meropenem MIC at 4 ug/ml by broth microdilution method; type: functional; details: dose 4 µg/ml
# [5] = test system: Escherichia coli; assay: Antibacterial activity against Escherichia coli DH10B transfected with pBR322-catI-KPC-2 by broth microdilution method; type: functional
# [6] = test system: Acinetobacter baumannii; assay: Synergistic antibacterial activity against Acinetobacter baumannii PR476 producing OXA-24/40 assessed as cefepime MIC at 4 ug/ml by broth microdilution method; type: functional; details: dose 4 µg/ml
# [7] = test system: Acinetobacter baumannii; assay: Synergistic antibacterial activity against Acinetobacter baumannii PR408 producing OXA-24/40 assessed as cefepime MIC at 8 ug/ml by broth microdilution method; type: functional; details: dose 8 µg/ml
# [8] = test system: Bacteria; assay: Inhibition of bacteria PDC-3 assessed as second order rate constant K2/K using nitrocefin as substrate
# [9] = test system: Escherichia coli; assay: Synergistic antibacterial activity against Escherichia coli DH10B transfected with pBC SK (-) PDC-3 assessed as meropenem MIC at 4 ug/ml by broth microdilution method; type: functional; details: dose 4 µg/ml; method in brief: as §1
# [10] = test system: Pseudomonas aeruginosa; assay: Synergistic antibacterial activity against Pseudomonas aeruginosa 839 assessed as meropenem MIC at 8 ug/ml by broth microdilution method; type: functional; details: dose 8 µg/ml
# [11] = test system: Klebsiella pneumoniae; assay: Synergistic antibacterial activity against Klebsiella pneumoniae 440/1360 producing KPC-2 assessed as meropenem MIC at 8 ug/ml by broth microdilution method; type: functional; details: dose 8 µg/ml; method in brief: as §1
# [12] = test system: Klebsiella pneumoniae; assay: Synergistic antibacterial activity against Klebsiella pneumoniae 729/1679 producing KPC-3 assessed as meropenem MIC at 8 ug/ml by broth microdilution method; type: functional; details: dose 8 µg/ml; method in brief: as §1
# [13] = test system: Acinetobacter baumannii; assay: Synergistic antibacterial activity against ADC deleted Acinetobacter baumannii transfected with pWH1266 producing OXA-24/40 assessed as meropenem MIC at 8 ug/ml by broth microdilution method; type: functional; details: dose 8 µg/ml
# [14] = test system: Klebsiella pneumoniae; assay: Synergistic antibacterial activity against Klebsiella pneumoniae CAV 1543 producing OXA-48 assessed as meropenem MIC at 4 ug/ml by broth microdilution method; type: functional; details: dose 4 µg/ml
# [15] = test system: Acinetobacter baumannii; assay: Synergistic antibacterial activity against Acinetobacter baumannii PR448 producing OXA-23 assessed as cefepime MIC at 8 ug/ml by broth microdilution method; type: functional; details: dose 8 µg/ml
# Method in brief: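 Broth microdilution per CLSI guidelines in frozen panels. Test compound held at fixed 8 mg/L while the partner β-lactam concentration was increased. Run in triplicate; modal MIC reported.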
# [16] = test system: Escherichia coli; assay: Antibacterial activity against Escherichia coli DH10B transfected with pBC SK (-) KPC-2 by broth microdilution method; type: functional
# [17] = test system: Acinetobacter baumannii; assay: Synergistic antibacterial activity against Acinetobacter baumannii PR448 producing OXA-23 assessed as cefepime MIC at 4 ug/ml by broth microdilution method; type: functional; details: dose 4 µg/ml
# [18] = test system: Escherichia coli; assay: Synergistic antibacterial activity against Escherichia coli DH10B transfected with pBC SK (-) OXA-48 assessed as meropenem MIC at 8 ug/ml by broth microdilution method; type: functional; details: dose 8 µg/ml; method in brief: as §1
# [19] = test system: Escherichia coli; assay: Synergistic antibacterial activity against Escherichia coli DH10B assessed as meropenem MIC at 8 ug/ml by broth microdilution method; type: functional; details: dose 8 µg/ml
# [20] = test system: Bacteria
# [21] = test system: Pseudomonas aeruginosa; assay: Synergistic antibacterial activity against Pseudomonas aeruginosa CL232 assessed as cefepime MIC at 4 ug/ml by broth microdilution method; type: functional; details: dose 4 µg/ml
# [22] = test system: Acinetobacter baumannii; assay: Synergistic antibacterial activity against ADC deleted Acinetobacter baumannii transfected with pWH1266 producing OXA-24/40 assessed as cefepime MIC at 4 ug/ml by broth microdilution method; type: functional; details: dose 4 µg/ml
# [23] = test system: Klebsiella pneumoniae; assay: Synergistic antibacterial activity against Klebsiella pneumoniae 11978 producing OXA-48 assessed as cefepime MIC at 4 ug/ml by broth microdilution method; type: functional; details: dose 4 µg/ml; method in brief: as §1
# [24] = test system: Escherichia coli; assay: Synergistic antibacterial activity against Escherichia coli DH10B transfected with pBC SK (-) OXA-48 assessed as cefepime MIC at 8 ug/ml by broth microdilution method; type: functional; details: dose 8 µg/ml; method in brief: as §1
# [25] = test system: Pseudomonas aeruginosa; assay: Synergistic antibacterial activity against Pseudomonas aeruginosa CL232 assessed as cefepime MIC at 8 ug/ml by broth microdilution method; type: functional; details: dose 8 µg/ml
# [26] = test system: Escherichia coli; assay: Synergistic antibacterial activity against Escherichia coli DH10B transfected with pBC SK (-) KPC-3 assessed as cefepime MIC at 8 ug/ml by broth microdilution method; type: functional; details: dose 8 µg/ml
# [27] = test system: Escherichia coli; assay: Synergistic antibacterial activity against Escherichia coli DH10B transfected with pBC SK (-) KPC-3 assessed as meropenem MIC at 8 ug/ml by broth microdilution method; type: functional; details: dose 8 µg/ml
# [28] = test system: Acinetobacter baumannii; assay: Synergistic antibacterial activity against Acinetobacter baumannii PR474 producing OXA-23/24/40 assessed as cefepime MIC at 4 ug/ml by broth microdilution method; type: functional; details: dose 4 µg/ml
# [29] = test system: Klebsiella pneumoniae; assay: Synergistic antibacterial activity against Klebsiella pneumoniae 660/1568 producing KPC-3 assessed as meropenem MIC at 4 ug/ml by broth microdilution method; type: functional; details: dose 4 µg/ml; method in brief: as §1
# [30] = test system: Bacteria; assay: Inhibition of bacteria OXA-48 assessed as Koff rate using nitrocefin as substrate incubated for 30 mins
# [31] = test system: Acinetobacter baumannii; assay: Synergistic antibacterial activity against Acinetobacter baumannii PR440 producing OXA-23/24/40 assessed as cefepime MIC at 4 ug/ml by broth microdilution method; type: functional; details: dose 4 µg/ml
# [32] = test system: Acinetobacter baumannii; assay: Synergistic antibacterial activity against ADC deleted Acinetobacter baumannii assessed as meropenem MIC at 4 ug/ml by broth microdilution method; type: functional; details: dose 4 µg/ml
# [33] = test system: Acinetobacter baumannii; assay: Synergistic antibacterial activity against Acinetobacter baumannii PR476 producing OXA-24/40 assessed as meropenem MIC at 8 ug/ml by broth microdilution method; type: functional; details: dose 8 µg/ml
# [34] = test system: Bacteria; assay: Inhibition of bacteria ADC-7 assessed as Koff rate using nitrocefin as substrate incubated for 30 mins
# [35] = test system: Acinetobacter baumannii; assay: Synergistic antibacterial activity against Acinetobacter baumannii PR420 producing OXA-23/24/40 assessed as meropenem MIC at 4 ug/ml by broth microdilution method; type: functional; details: dose 4 µg/ml
# [36] = test system: Klebsiella pneumoniae; assay: Synergistic antibacterial activity against Klebsiella pneumoniae NY BS producing OXA-232 assessed as cefepime MIC at 4 ug/ml by broth microdilution method; type: functional; details: dose 4 µg/ml
# [37] = test system: Klebsiella pneumoniae; assay: Synergistic antibacterial activity against Klebsiella pneumoniae 1315/2198 producing KPC-3 assessed as cefepime MIC at 8 ug/ml by broth microdilution method; type: functional; details: dose 8 µg/ml; method in brief: as §1
# [38] = test system: Klebsiella pneumoniae; assay: Synergistic antibacterial activity against Klebsiella pneumoniae 972/1910 producing KPC-3 assessed as cefepime MIC at 4 ug/ml by broth microdilution method; type: functional; details: dose 4 µg/ml
# [39] = test system: Klebsiella pneumoniae; assay: Synergistic antibacterial activity against Klebsiella pneumoniae 1084/1957 producing KPC-3 assessed as cefepime MIC at 4 ug/ml by broth microdilution method; type: functional; details: dose 4 µg/ml; method in brief: as §1
# [40] = test system: Acinetobacter baumannii; assay: Antibacterial activity against ADC deleted Acinetobacter baumannii by broth microdilution method; type: functional
Structure (SMILES),MIC [1],MIC [2],MIC [3],MIC [4],MIC [6],MIC [7],K [8],MIC [9],MIC [10],MIC [11],MIC [12],MIC [13],MIC [14],MIC [15],MIC [17],MIC [18],MIC [19],MIC [21],MIC [22],MIC [23],other results
N#C[C@@H]1CC[C@@H]2CN1C(=O)N2OS(=O)(=O)[O-].[Na+],> 16 µg/mL,0.5 µg/mL,0.25 µg/mL,4 µg/mL,2 µg/mL,8 µg/mL,2.3 10^4/M/s,≤ 0.12 µg/mL,1 µg/mL,≤ 0.12 µg/mL,≤ 0.12 µg/mL,> 16 µg/mL,≤ 0.12 µg/mL,4 µg/mL,2 µg/mL,≤ 0.12 µg/mL,≤ 0.12 µg/mL,> 16 µg/mL,16 µg/mL,0.5 µg/mL,MIC [5]: > 16 µg/mL; MIC [16]: > 16 µg/mL; T1/2 [20]: 29 min; MIC [24]: ≤ 0.12 µg/mL; MIC [25]: > 16 µg/mL; MIC [26]: ≤ 0.12 µg/mL; MIC [27]: ≤ 0.12 µg/mL; MIC [28]: 8 µg/mL; MIC [29]: ≤ 0.12 µg/mL; K [30]: 9 10^-4/s; MIC [31]: 16 µg/mL; MIC [32]: ≤ 0.12 µg/mL; MIC [33]: 0.25 µg/mL; K [34]: 1 10^-3/s; MIC [35]: 16 µg/mL; MIC [36]: 0.5 µg/mL; MIC [37]: 0.25 µg/mL; MIC [38]: 0.25 µg/mL; MIC [39]: ≤ 0.12 µg/mL
O=C(NNC(=O)[C@@H]1CC[C@@H]2CN1C(=O)N2OS(=O)(=O)O)[C@@H]1CCNC1,8 µg/mL,≤ 0.12 µg/mL,≤ 0.12 µg/mL,> 16 µg/mL,1 µg/mL,16 µg/mL,6.3 10^5/M/s,≤ 0.12 µg/mL,≤ 0.12 µg/mL,≤ 0.12 µg/mL,≤ 0.12 µg/mL,> 16 µg/mL,≤ 0.12 µg/mL,8 µg/mL,4 µg/mL,≤ 0.12 µg/mL,≤ 0.12 µg/mL,8 µg/mL,16 µg/mL,≤ 0.12 µg/mL,MIC [40]: 16 µg/mL; MIC [24]: ≤ 0.12 µg/mL; MIC [25]: 4 µg/mL; MIC [26]: ≤ 0.12 µg/mL; MIC [27]: ≤ 0.12 µg/mL; MIC [28]: 8 µg/mL; MIC [29]: ≤ 0.12 µg/mL; MIC [31]: > 16 µg/mL; MIC [32]: > 16 µg/mL; MIC [33]: 0.25 µg/mL; K [34]: 9 10^-4/s; MIC [35]: > 16 µg/mL; MIC [36]: ≤ 0.12 µg/mL; MIC [37]: ≤ 0.12 µg/mL; MIC [38]: ≤ 0.12 µg/mL; MIC [39]: ≤ 0.12 µg/mL

# — ChEMBL document CHEMBL5247575 (J Med Chem, 2018)
